Source: ChEMBL document CHEMBL1649306, “Arylimidamide DB766, a potential chemotherapeutic candidate for Chagas' disease treatment” (Antimicrob Agents Chemother, 2010)
The source made the active and inactive calls. No cut-off for these calls is given here.

Experiments:
Mus musculus [1] = test: Toxicity in […](H-2k) mouse assessed as effect on creatine kinase level at 100 mg/kg/day, po; assay type: organism-based; parameters: route oral; conditions: in vivo
Trypanosoma cruzi [2] = test: Antitrypanosomal activity against Trypanosoma cruzi Y infected in Swiss-Webster mouse assessed as decrease in parasite-induced weight loss at 100 mg/kg/day, ip administered 5 days post-infection for 10 consecutive days measured on day 120; assay type: functional, organism-based
How it was run: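 Body weight of infected, treated mice followed from 0 to 120 dpi.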

Mus musculus [3] = test: Cardiotoxicity in […] mouse assessed as effect on heart rate level at 100 mg/kg/day, po; assay type: toxicity, organism-based; parameters: route oral; conditions: in vivo
How it was run: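 Colombian strain, 5 × 10³ bloodstream forms i.p. into male C3H/He mice; 100 mg/kg/day given i.p. or by gavage (0.1 ml) daily for 10 doses from parasitemia onset. Mice sedated with diazepam (20 mg/kg i.p.), supine; eight-lead ECG from subcutaneous limb needle electrodes plus precordial lead II. Signal-averaged ECG; heart rate as beats per minute.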

Trypanosoma cruzi [4] = test: Antitrypanosomal activity against Trypanosoma cruzi Y bloodstream forms infected in Swiss-Webster mouse assessed as decrease in parasite load at 100 mg/kg/day, po administered 5 days postinfection for 10 alternate days measured after 31 days; assay type: functional; parameters: scale not given: the % may be the effect or the level left
How it was run: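 Male Swiss mice infected with 10^4 Y strain bloodstream forms and treated every other day with 100 mg/kg/day, reference drug by gavage. Parasitemia measured by the Pizzi-Brener method.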

Mus musculus [5] = test: Cytotoxicity against Swiss-Webster mouse assessed as effect on creatine kinase at 100 mg/kg/day measured after 14 days postinfection; assay type: organism-based; conditions: in vivo, 336 h
Mus musculus [6] = test: Hepatotoxicity against Swiss-Webster mouse assessed as GPT at 100 mg/kg/day measured after 14 days postinfection; assay type: toxicity, organism-based; conditions: in vivo, 336 h
[7] = Toxicity in […](H-2k) mouse assessed as mortality at cumulative dose of 100 mg/kg, po measured after 48 hrs; assay type: organism-based; parameters: dose 100 mg/kg, route oral; conditions: in vivo, read-out: Activity
Trypanosoma cruzi [8] = test: Antitrypanosomal activity against Trypanosoma cruzi Y epimastigotes after 24 hrs by light microscopy; assay type: functional, organism-based
How it was run: (§1)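 Epimastigotes from 5-day exponential cultures, 5 × 10^6 parasites/ml in LIT medium, incubated at 28°C up to 96 h with DB766 0 to 32 μM or Bz 0 to 250 μM. Counted daily in a Neubauer chamber. IC50 averaged from at least three determinations in duplicate.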

Trypanosoma cruzi [9] = test: Antitrypanosomal activity against Trypanosoma cruzi 855 epimastigotes after 24 hrs by light microscopy; assay type: functional, organism-based; conditions: Trypanosoma cruzi, 855, 24 h; how it was run: as §1
Trypanosoma cruzi [10] = test: Antitrypanosomal activity against Trypanosoma cruzi 875 epimastigotes after 24 hrs by light microscopy; assay type: functional, organism-based; conditions: Trypanosoma cruzi, 875, 24 h; how it was run: as §1
Trypanosoma cruzi [11] = test: Antitrypanosomal activity against Trypanosoma cruzi 956 epimastigotes after 24 hrs by light microscopy; assay type: functional, organism-based; conditions: Trypanosoma cruzi, 956, 24 h; how it was run: as §1
Trypanosoma cruzi [12] = test: Antitrypanosomal activity against Trypanosoma cruzi 958 epimastigotes after 24 hrs by light microscopy; assay type: functional, organism-based; conditions: Trypanosoma cruzi, 958, 24 h; how it was run: as §1
Trypanosoma cruzi [13] = test: Antitrypanosomal activity against Trypanosoma cruzi 960 epimastigotes after 24 hrs by light microscopy; assay type: functional, organism-based; conditions: Trypanosoma cruzi, 960, 24 h; how it was run: as §1
Trypanosoma cruzi [14] = test: Antitrypanosomal activity against Trypanosoma cruzi MS1523 epimastigotes after 24 hrs by light microscopy; assay type: functional, organism-based; conditions: MS1523, 24 h; how it was run: as §1
Trypanosoma cruzi [15] = test: Antitrypanosomal activity against Trypanosoma cruzi RBVIII epimastigotes after 24 hrs by light microscopy; assay type: functional, organism-based; how it was run: as §1
Mus musculus [16] = test: Toxicity in […](H-2k) mouse assessed as mortality at cumulative dose of 200 mg/kg, ip measured after 48 hrs; assay type: organism-based; parameters: dose 200 mg/kg, route intraperitoneal; conditions: in vivo
How it was run: (§2)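 Uninfected 8–10-week-old female and male Swiss Webster and C3H/He (H-2k) mice injected i.p. on day 1 every 2 h with escalating doses: 5, 15, 30, 50 and 100 mg/kg (cumulative 20, 50, 100, 200 mg/kg). Toxic and subtoxic signs inspected on days 2–3 per OECD guidelines; tolerated dose set at 48 h.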

Mus musculus [17] = test: Toxicity in female Swiss-Webster mouse assessed as mortality at cumulative dose of 200 mg/kg, ip measured after 48 hrs; assay type: organism-based; parameters: dose 200 mg/kg, route intraperitoneal; conditions: in vivo; how it was run: as §2
Mus musculus [18] = test: Toxicity in male Swiss-Webster mouse assessed as mortality at cumulative dose of 200 mg/kg, ip measured after 48 hrs; assay type: organism-based; parameters: dose 200 mg/kg, route intraperitoneal; conditions: in vivo; how it was run: as §2
Mus musculus [19] = test: Toxicity in male Swiss-Webster mouse assessed as weight loss at cumulative dose of 200 mg/kg, ip measured after 48 hrs; assay type: organism-based; parameters: dose 200 mg/kg, route intraperitoneal; conditions: in vivo
How it was run: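 Acute toxicity in 8–10-week-old Swiss Webster mice. i.p. injections every 2 h of 5, 15, 30, 50 and 100 mg/kg (cumulative 200 mg/kg) on day 1. Toxic and subtoxic signs inspected on days 2 and 3 per OECD guidelines; outcome read 48 h after injection.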

Trypanosoma cruzi [20] = test: Antitrypanosomal activity against Trypanosoma cruzi Y bloodstream forms infected in Swiss-Webster mouse assessed as decrease in parasite load at 100 mg/kg/day, po administered 8 days postinfection measured on day 2; assay type: functional, organism-based
How it was run: (§3)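 Male Swiss mice infected i.p. with 10^4 Y strain bloodstream forms. Given 0.2 ml i.p. at 5 and 8 dpi, or daily for 10 days from 5 dpi; reference drug given by gavage. Parasitemia measured by the Pizzi-Brener method, cumulative mortality checked daily to 120 dpi, n ≥ 6 per group.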

Trypanosoma cruzi [21] = test: Antitrypanosomal activity against Trypanosoma cruzi Y bloodstream forms infected in Swiss-Webster mouse assessed as survival of mouse at 100 mg/kg/day, ip administered 8 days postinfection measured on day 120; assay type: functional, organism-based; how it was run: as §3
Trypanosoma cruzi [22] = test: Antitrypanosomal activity against Trypanosoma cruzi Columbian bloodstream forms infected in C3H mouse assessed as decrease in parasite load at 100 mg/kg/day, ip administered 21 days postinfection measured on day 46; assay type: functional, organism-based
How it was run: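 C3H/He mice infected i.p. with 10^2 Colombian strain bloodstream forms. Treatment started at parasitemia onset (21 dpi) with daily doses for 10 treatments, 0.1 ml i.p. Parasitemia measured by the Pizzi-Brener method; n ≥ 6 parasitemic mice per group.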

Mus musculus [23] = test: Hepatotoxicity in Swiss-Webster mouse assessed as effect on GPT level at 25 mg/kg/day, ip administered 21 days postinfection measured on day 120; assay type: toxicity, organism-based; parameters: route intraperitoneal; conditions: in vivo, 504 h
Mus musculus [24] = test: Hepatotoxicity in Swiss-Webster mouse assessed as effect on GPT level at 50 mg/kg/day, ip administered 21 days postinfection measured on day 120; assay type: toxicity, organism-based; parameters: route intraperitoneal; conditions: in vivo, 504 h
Mus musculus [25] = test: Hepatotoxicity in Swiss-Webster mouse assessed as increased GPT level at 100 mg/kg/day, ip administered 21 days postinfection measured on day 120; assay type: toxicity, organism-based; parameters: route intraperitoneal; conditions: in vivo, 504 h
Trypanosoma cruzi [26] = test: Antitrypanosomal activity against Trypanosoma cruzi Columbian bloodstream forms infected in C3H mouse assessed as survival of mouse at 100 mg/kg/day, po administered 5 days postinfection for 10 consecutive days measured after 31 days; assay type: functional
How it was run: (§4)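 Male C3H/He (H-2k) mice infected i.p. with 5 × 10^3 Colombian-strain bloodstream trypomastigotes; only parasitemia-positive mice grouped (n ≥ 6). DB766 100 mg/kg/day given i.p. (0.1 ml) or by gavage (0.1 ml), daily for 10 treatments. Parasitemia by Pizzi-Brener method; mortality checked daily, expressed as cumulative percentage.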

Trypanosoma cruzi [27] = test: Antitrypanosomal activity against Trypanosoma cruzi Columbian bloodstream forms infected in C3H mouse assessed as decrease in parasite load at 100 mg/kg/day, ip administered 5 days postinfection for 10 consecutive days measured after 31 days; assay type: functional; parameters: scale not given: the % may be the effect or the level left; conditions: route intraperitoneal
How it was run: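 C3H/He mice infected i.p. with 10^3 or 5 × 10^3 Colombian strain bloodstream forms. Treated daily for 10 days with 0.1 ml i.p. or by gavage, reference drug given by gavage. Parasitemia measured by the Pizzi-Brener method; n ≥ 6 parasitemic mice per group.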

Trypanosoma cruzi [28] = test: Antitrypanosomal activity against Trypanosoma cruzi Columbian bloodstream forms infected in C3H mouse assessed as survival of mouse at 100 mg/kg/day, ip administered 5 days postinfection for 10 consecutive days measured after 31 days; assay type: functional; conditions: route intraperitoneal; how it was run: as §4
Trypanosoma cruzi [29] = test: Antitrypanosomal activity against bloodstream forms of Trypanosoma cruzi Y after 24 hrs by light microscopy in presence of 50% mouse blood; assay type: functional, organism-based
How it was run: (§5)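 Bloodstream trypomastigotes kept at 4°C for 24 h in freshly isolated 50% mouse blood with serial dilutions (up to 32 μM). Motile live parasites counted in a Neubauer chamber by light microscopy; IC50 calculated as concentration reducing parasite number by 50%.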

Trypanosoma cruzi [30] = test: Antitrypanosomal activity against bloodstream forms of Trypanosoma cruzi YuYu after 24 hrs by light microscopy in presence of 50% mouse blood; assay type: functional, organism-based; how it was run: as §5
Trypanosoma cruzi [31] = test: Antitrypanosomal activity against bloodstream forms of Trypanosoma cruzi Columbian after 24 hrs by light microscopy in presence of 50% mouse blood; assay type: functional, organism-based; how it was run: as §5
Trypanosoma cruzi [32] = test: Antitrypanosomal activity against bloodstream forms of Trypanosoma cruzi CL after 24 hrs by light microscopy in presence of 50% mouse blood; assay type: functional, organism-based; how it was run: as §5

**Q.** Which Activity (Mus musculus [1]) does the source give for `O=C(Cn1ccnc1[N+](=O)[O-])NCc1ccccc1` [BENZNIDAZOLE] here?
**A.** 68%

**Q.** And the Activity (Trypanosoma cruzi [2])?
**A.** Active

**Q.** And the Activity (Mus musculus [3])?
**A.** Non-toxic

**Q.** And the Activity (Trypanosoma cruzi [4])?
**A.** 79.4%

**Q.** And the Activity (Mus musculus [5])?
**A.** Non-toxic

**Q.** And the Activity (Mus musculus [6])?
**A.** Non-toxic

**Q.** What about the mortality at 48 h [7] of the same compound?
**A.** 100%

**Q.** What about the IC50 (Trypanosoma cruzi [8]) of the same compound?
**A.** 7.65 µM

**Q.** What about the IC90 (Trypanosoma cruzi [8]) of the same compound?
**A.** 86.6 µM

**Q.** What about the IC50 (Trypanosoma cruzi [9]) of the same compound?
**A.** 12.6 µM

**Q.** What about the IC90 (Trypanosoma cruzi [9]) of the same compound?
**A.** 226 µM

**Q.** And the IC50 (Trypanosoma cruzi [10])?
**A.** 7.9 µM

**Q.** And the IC90 (Trypanosoma cruzi [10])?
**A.** 196 µM

**Q.** And the IC50 (Trypanosoma cruzi [11])?
**A.** 3.96 µM

**Q.** What about the IC90 (Trypanosoma cruzi [11]) of the same compound?
**A.** 20.4 µM

**Q.** And the IC50 (Trypanosoma cruzi [12])?
**A.** 13.7 µM

**Q.** And the IC90 (Trypanosoma cruzi [12])?
**A.** 58.3 µM

**Q.** And the IC50 (Trypanosoma cruzi [13])?
**A.** 6.44 µM

**Q.** And the IC90 (Trypanosoma cruzi [13])?
**A.** 38.2 µM

**Q.** What about the IC50 (Trypanosoma cruzi [14]) of the same compound?
**A.** 5.3 µM

**Q.** What about the IC90 (Trypanosoma cruzi [14]) of the same compound?
**A.** 30.6 µM

**Q.** What about the IC50 (Trypanosoma cruzi [15]) of the same compound?
**A.** 5.06 µM

**Q.** And the IC90 (Trypanosoma cruzi [15])?
**A.** 35.7 µM

**Q.** What about the Activity (Mus musculus [16]) of the same compound?
**A.** Non-toxic

**Q.** And the Activity (Mus musculus [17])?
**A.** Non-toxic

**Q.** And the Activity (Mus musculus [18])?
**A.** Non-toxic

**Q.** What about the Activity (Mus musculus [19]) of the same compound?
**A.** 7%

**Q.** What about the Activity (Trypanosoma cruzi [20]) of the same compound?
**A.** inactive

**Q.** What about the Activity (Trypanosoma cruzi [21]) of the same compound?
**A.** inactive

**Q.** And the Activity (Trypanosoma cruzi [22])?
**A.** inactive

**Q.** What about the Activity (Mus musculus [23]) of the same compound?
**A.** Non-toxic

**Q.** What about the Activity (Mus musculus [24]) of the same compound?
**A.** Non-toxic

**Q.** And the Activity (Mus musculus [25])?
**A.** Toxic

**Q.** And the Activity (Trypanosoma cruzi [26])?
**A.** 100%

**Q.** And the Activity (Trypanosoma cruzi [27])?
**A.** 100%

**Q.** What about the Activity (Trypanosoma cruzi [28]) of the same compound?
**A.** 99%

**Q.** For `N=C(N)c1ccc(-c2ccc(-c3ccc(C(=N)N)cc3)o2)cc1` [FURAMIDINE], which IC50 (Trypanosoma cruzi [29]) is on record?
**A.** > 32 µM

**Q.** And the IC50 (Trypanosoma cruzi [30])?
**A.** > 32 µM

**Q.** What about the IC50 (Trypanosoma cruzi [31]) of the same compound?
**A.** > 32 µM

**Q.** And the IC50 (Trypanosoma cruzi [32])?
**A.** > 32 µM
